Measurements from ChEMBL document CHEMBL1135810, “Water-soluble, core-modified porphyrins as novel, longer-wavelength-absorbing sensitizers for photodynamic therapy. II. Effects of core heteroatoms and meso-substituents on biological activity” (J Med Chem, 2002).

tested on: Colon 26; assay: Effective concentration required to give 50% cell kill with 4 J/cm**2 of light.(Dark and light induced toxicity towards murine colon carcinoma cell line(COLO-26 cells)); format: functional, cell-based; conditions: Mus musculus, Colon 26, light or radiation study
Outline: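 Colo-26 mouse colon carcinoma cells grown in RPMI 1640 with 10% fetal calf serum at 37 °C, 5% CO2, plated at 5×10^3 cells/well the evening before. Cells were PBS-washed, then kept 24 h at 37 °C in the dark with graded sensitizer in HBSS, washed, and irradiated in PBS with filtered 590–800 nm light (methods state 570–800 nm) to 4 J cm-2. Dark controls were not irradiated. After 24 h in growth medium, MTT survival was read, and EC50 was taken from surviving fraction vs concentration.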

| Compound | EC50 |
| --- | --- |
| O=C(O)COc1ccc(-c2c3nc(c(-c4ccc(F)cc4)c4ccc(s4)c(-c4ccc(F)cc4)c4nc(c(-c5ccc(OCC(=O)O)cc5)c5ccc2s5)C=C4)C=C3)cc1 | 430 nM |
| O=S(=O)(O)c1ccc(-c2c3nc(c(-c4ccc(F)cc4)c4ccc([se]4)c(-c4ccc(F)cc4)c4nc(c(-c5ccc(S(=O)(=O)O)cc5)c5ccc2[se]5)C=C4)C=C3)cc1 | 7900 nM |
| Cc1ccc(-c2c3nc(c(-c4ccc(S(=O)(=O)O)cc4)c4ccc(s4)c(-c4ccc(S(=O)(=O)O)cc4)c4nc(c(-c5ccc(C)cc5S(=O)(=O)O)c5ccc2s5)C=C4)C=C3)c(S(=O)(=O)O)c1 | 12000 nM |
| O=S(=O)(O)c1ccc(-c2c3nc(c(-c4ccc(S(=O)(=O)O)cc4)c4ccc(s4)c(-c4ccc(S(=O)(=O)O)cc4)c4nc(c(-c5ccc(S(=O)(=O)O)cc5)c5ccc2s5)C=C4)C=C3)cc1 | 30000 nM |
| O=C(O)COc1ccc(-c2c3nc(c(-c4ccccc4)c4ccc(s4)c(-c4ccccc4)c4nc(c(-c5ccc(OCC(=O)O)cc5)c5ccc2s5)C=C4)C=C3)cc1 | 150 nM |
| CN(C)c1ccc(-c2c3nc(c(-c4ccc(S(=O)(=O)O)cc4)c4ccc(s4)c(-c4ccc(S(=O)(=O)O)cc4)c4nc(c(-c5ccc(N(C)C)cc5)c5ccc2s5)C=C4)C=C3)cc1 | 640 nM |
| O=S(=O)(O)c1ccc(-c2c3nc(c(-c4ccc(S(=O)(=O)O)cc4)c4ccc([nH]4)c(-c4ccc(S(=O)(=O)O)cc4)c4ccc(s4)c(-c4ccc(S(=O)(=O)O)cc4)c4nc2C=C4)C=C3)cc1 | > 100000 nM |
| O=S(=O)(O)c1ccc(-c2c3nc(c(-c4ccc(C(F)(F)F)cc4)c4ccc(s4)c(-c4ccc(C(F)(F)F)cc4)c4nc(c(-c5ccc(S(=O)(=O)O)cc5)c5ccc2s5)C=C4)C=C3)cc1 | > 100000 nM |
| O=S(=O)(O)c1ccc(-c2c3nc(c(-c4ccc(F)cc4)c4ccc(s4)c(-c4ccc(F)cc4)c4nc(c(-c5ccc(S(=O)(=O)O)cc5)c5ccc2[se]5)C=C4)C=C3)cc1 | 2100 nM |
| O=S(=O)(O)c1ccc(-c2c3nc(c(-c4ccc(F)cc4)c4ccc(s4)c(-c4ccc(F)cc4)c4nc(c(-c5ccc(S(=O)(=O)O)cc5)c5ccc2[nH]5)C=C4)C=C3)cc1 | 2100 nM |
| O=S(=O)(O)c1ccc(-c2c3nc(c(-c4ccc(F)cc4)c4ccc(s4)c(-c4ccc(F)cc4)c4nc(c(-c5ccc(S(=O)(=O)O)cc5)c5ccc2s5)C=C4)C=C3)cc1 | 1600 nM |
| O=S(=O)(O)c1ccc(-c2c3nc(c(-c4ccc(S(=O)(=O)O)cc4)c4ccc([nH]4)c(-c4ccc(S(=O)(=O)O)cc4)c4ccc([nH]4)c(-c4ccc(S(=O)(=O)O)cc4)c4nc2C=C4)C=C3)cc1 | 125000 nM |
| O=S(=O)(O)c1ccc(-c2c3nc(c(-c4ccc(F)cc4)c4ccc([se]4)c(-c4ccc(F)cc4)c4nc(c(-c5ccc(S(=O)(=O)O)cc5)c5ccc2s5)C=C4)C=C3)cc1 | 1200 nM |
| O=S(=O)(O)c1ccc(-c2c3nc(c(-c4ccc(S(=O)(=O)O)cc4)c4ccc([se]4)c(-c4ccc(S(=O)(=O)O)cc4)c4nc(c(-c5ccc(S(=O)(=O)O)cc5)c5ccc2[se]5)C=C4)C=C3)cc1 | > 100000 nM |
